This is a sample that favours compounds with a hit; in the whole collection about 1.7% have one here.
STEP block – STEP (human) phosphatase inhibition. P54829. recombinant STEP, OMFP fluorogenic substrate, fluorescence. inhibition, % at 20 µM. 360,000 tested, 0.25% active;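 active = inhibition at 20 µM, scaled per plate between control wells, above about 37%, limit read from the data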;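 also: 0% = DMSO with enzyme and substrate and 100% = substrate only without enzyme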
Target sequence (P54829 whole entry, looked up): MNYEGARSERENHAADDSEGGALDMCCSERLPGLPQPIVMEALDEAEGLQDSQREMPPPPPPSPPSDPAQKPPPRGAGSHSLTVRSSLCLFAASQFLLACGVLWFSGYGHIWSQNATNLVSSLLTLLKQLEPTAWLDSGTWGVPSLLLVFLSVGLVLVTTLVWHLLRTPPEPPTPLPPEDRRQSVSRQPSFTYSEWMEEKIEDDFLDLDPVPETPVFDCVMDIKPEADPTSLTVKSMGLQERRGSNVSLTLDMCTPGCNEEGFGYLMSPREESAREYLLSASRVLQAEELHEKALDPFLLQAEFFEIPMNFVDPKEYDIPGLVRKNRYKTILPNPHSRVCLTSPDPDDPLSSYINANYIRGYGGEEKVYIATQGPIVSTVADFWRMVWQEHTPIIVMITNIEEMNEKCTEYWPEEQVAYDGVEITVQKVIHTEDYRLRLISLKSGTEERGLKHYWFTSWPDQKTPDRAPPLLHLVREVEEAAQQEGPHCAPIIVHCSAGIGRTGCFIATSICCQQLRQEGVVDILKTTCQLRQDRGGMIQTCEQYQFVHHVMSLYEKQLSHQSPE
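System: STEP phosphatase, cell-free reaction; Buffer or medium: Bis-Tris pH 6.0 buffer with DTT, detergent; Incubation: 20 min at room temperature, dark; Measured by: fluorescence, 480/540 nm.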
SUMO1-SIM PPI – modulators of human SUMO1-mediated protein-protein interactions | SUMO1 binding to a labelled peptide, TR-FRET, 1 h | AID 602429 | 360,000 tested, 0.33% active | inhibition, % at 20 µM; in the data active = inhibition above about 37%
Target sequence (P63165 whole entry, looked up): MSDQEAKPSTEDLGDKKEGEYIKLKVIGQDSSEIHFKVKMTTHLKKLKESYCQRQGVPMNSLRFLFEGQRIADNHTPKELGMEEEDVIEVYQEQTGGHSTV
LMPTP block – blocks human LMPTP phosphatase | AID 651560 | recombinant LMPTP-A, OMFP fluorogenic substrate, fluorescence intensity | inhibition, % at 20 µM | 360,000 tested, 0.22% active | P24666;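 active = compounds that cut the enzyme signal by at least half of the control window in the single-dose screen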;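 also: plate controls were DMSO wells with enzyme plus substrate for no effect and substrate without enzyme for full effect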
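Assay system: LMPTP-A, protein tyrosine phosphatase of low molecular weight / Medium: pH 6.0 Bis-Tris buffer with DTT and Triton X-100 / Schedule: 50 min enzyme reaction at room temperature, protected from light / Measured by: endpoint fluorescence intensity from OMFP dephosphorylation / Read-out basis: % inhibition relative to no-enzyme and uninhibited control wells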
Scp-1 inhibitor – blocks human Scp-1 phosphatase activity | 340,000 tested, 0.88% active | Recombinant Scp1, phosphopeptide, malachite green phosphate absorbance | inhibition, % at 20 µM;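 active = inhibition above about 50% at 20 µM, limit read from the data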;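 also: plate controls were DMSO wells with enzyme for no effect and wells lacking enzyme for full effect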
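Incubation: 45 min enzyme reaction at room temperature / System: truncated SCP-1 phosphatase (76-261aa) / Reagent: Phospho 17-mer peptide substrate / Buffer or medium: Acidic Tris acetate buffer with magnesium and detergent / Signal: absorbance at 630 nm / Doses: one concentration, 20 µM, with 1.0% DMSO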
DNMT1 block – inhibitors of human DNMT1. P26358. DNMT1 molecular beacon, Hinp1I cleavage, fluorescence. inhibition (reported as % activation of signal), % at 10 µM. 360,000 tested, 0.83% active; in the data active = inhibition above about 50%
Scp-1 conf – confirmation of human Scp-1 phosphatase inhibitors; shares compounds with Scp-1 inhibitor; recombinant SCP-1 catalytic domain, phosphate release, malachite green absorbance; inhibition, % at 20 µM; 2,500 tested, 61% active;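 also: plate controls were DMSO with enzyme for no effect and buffer wells lacking enzyme for full effect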
Scp-1 MG ctr – interferes with malachite green readout, flagging false Scp-1 hits. shares compounds with Scp-1 inhibitor. Colorimetric interference counterscreen, malachite green absorbance 630 nm. apparent inhibition (interference), % at 20 µM. 2,500 tested, under 10 active. AID 540313;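 also: compounds added after enzyme reaction finished so only phosphate colour detection is probed; plate controls were DMSO wells with completed Scp-1 reaction for no effect and substrate wells lacking enzyme for full effect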
Scp-1 Tm shift – binds human Scp-1, shifting its melting temperature; shares compounds with Scp-1 inhibitor; Recombinant SCP1, Sypro Orange thermal shift Tm; thermal shift relative to vanadate control, % at 40 µM; 1,500 tested, 25% active;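 active = substances whose mean melting-temperature shift, as a percentage of the reference inhibitor's shift, reaches about 5.3%, limit read from the data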;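 also: 0% = Tm of DMSO wells and 100% = Tm with sodium orthovanadate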
DNMT1 interf DR – counter-screen for DNMT1 inhibitors: spectral interference, dose response | AID 602382 | IC50, µM | molecular beacon fluorescence | 200 tested, under 10 active | shares compounds with DNMT1 block; call rule not given here
DNMT1 inh conf – DNMT1 inhibition confirmation, single concentration; DNMT1 molecular beacon HinP1I cleavage, fluorescence; inhibition, % at 10 µM; 2,300 tested, 8% active; shares compounds with DNMT1 block;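 active = average inhibition of at least 30% in the single-concentration confirmation test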
DNMT1 interf – shows spectral interference in the DNMT1 beacon assay | shares compounds with DNMT1 block | DNMT1 molecular beacon spectral interference counterscreen, fluorescence 485/520 | activation (fluorescence interference), % at 10 µM | 2,300 tested, 1% active | AID 602387;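 active = activation of at least 30% at 10 µM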;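 also: DNMT1 catalytic domain with a HinP1I cleavage step and a FAM/dabcyl DNA beacon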
Active calls of the source: *; . = not tested or not shown.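 The calls were made as follows, unless noted: active = inhibition of at least 30% at 20 µM; inactive = the rest.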

SMILES	STEP block	SUMO1-SIM PPI	LMPTP block	Scp-1 inhibitor	DNMT1 block	Scp-1 conf	Scp-1 MG ctr	Scp-1 Tm shift	DNMT1 inh conf	DNMT1 interf	others
C=CCN1C(=O)/C(=C2/Sc3ccccc3N2CCCS(=O)(=O)O)SC1=S	11	13	6	86*	67*	64*	-20	13*	3	1
O=C(CSc1ccsc1[N+](=O)[O-])Nc1cc(F)ccc1F	5	0	21	72*	70*	66*	-16	8.1*	19	0
O=C(N[C@@H](Cc1ccccc1)C(=O)NCc1ccc(F)cc1)C1CCNCC1	-2	5	0	-7	0	.	.	.	.	.
NC(=S)n1[nH]c(-c2ccc([N+](=O)[O-])cc2)c(N=Nc2ccccc2[N+](=O)[O-])c1=O	7	5	10	63*	85*	38*	-19	10*	-2	-8
CCn1c(C)cc(C=C2C(=O)c3ccccc3C2=O)c1C	0	-19	4	-7	-12	.	.	.	.	.
CS(=O)(=O)c1ccc(-c2sc3ccccc3c2C(=O)N2CCN(c3ccc(F)cc3)CC2)cc1	-3	-1	6	68*	60*	63*	-10	4	10	1
O=C(Nc1nccs1)c1ccc(Cl)c([N+](=O)[O-])c1	0	-25	-1	0	2	.	.	.	.	.
Cc1c(/C(O)=C2/C(=O)C(=O)N(CCN3CCOCC3)C2c2cccs2)cnn1-c1ccccc1 (centres undefined)	4	-8	-3	48	3	-28	-20	.	.	.
Cc1ccc(C(=O)O)cc1-c1ccc(/C=C2/NC(=O)N(c3ccccc3)C2=O)o1	5	25	4	63*	92*	68*	-12	13*	34*	-2	DNMT1 interf DR=>99
O=C(NCc1ccccc1)C1=C[C@@H](c2ccc(Br)cc2)C[C@@H](OCCCCO)O1	-1	-9	1	-3	-8	.	.	.	.	.
Cc1nc2c(c(=O)n1CCC1=CCCCC1)c1nc3ccccc3nc1n2/N=C/c1ccco1	4	26	32	58*	76*	41*	-9	6.1*	1	-1
COc1cc(OC)cc(C(=O)NNC(=O)CN2C(=O)NC(C)(c3ccc(C)cc3)C2=O)c1 (centres undefined)	-2	3	-1	-7	0	.	.	.	.	.
Cc1ccc(C)c(NC(=O)COC(=O)c2ccc(S(=O)(=O)N3CCCC3)cc2)c1	3	1	3	.	17	.	.	.	.	.
COc1ccc(C(CNC(=O)c2cccc(S(=O)(=O)Nc3ccc(F)cc3)c2)N2CCOCC2)cc1 (centres undefined)	0	3	-1	-5	8	.	.	.	.	.
Cc1oc(-c2ccc(F)cc2)cc1-c1nn2c(-c3ccoc3C)nnc2s1	5	41*	19	75*	106*	41*	-21	1	7	-2
CCn1c(SCC(=O)O)nc2sc3c(c2c1=O)CCC3	26	11	10	73*	71*	50*	-19	-3	4	-2
Cc1ccc(NC(=O)COc2coc(CN3CCc4ccccc43)cc2=O)cc1Cl	4	6	19	59*	59*	55*	-25	2	1	3
O=C(NCc1cccnc1)c1cc(C2CCCN(S(=O)(=O)c3ccccc3)C2)on1 (centres undefined)	-3	-1	-1	.	6	.	.	.	.	.
c1ccc(-c2cc(-c3nn4c(-c5ccco5)nnc4s3)c3ccccc3n2)cc1	8	18	3	92*	55*	43*	-1	7.3*	4	-3
O=C(Nc1ccc(C(=O)O)cc1)Nc1ccc([N+](=O)[O-])cc1	-2	-25	0	-16	0	.	.	.	.	.
Cc1cccc(NC(=O)Cn2c(O)c(N=NC(=O)c3ccccc3O)c3ccccc32)c1	36	-8	35	88*	88*	86*	-8	4	15	-3
CN(CCNC(=O)c1cc2c(=O)n(C)c3ccccc3c2n1C)Cc1ccccc1	0	5	0	-16	1	.	.	.	.	.
CCCCCCc1cc2cc(-c3nnc(-c4cc(OC)c(OC)c(OC)c4)o3)c(=O)oc2cc1O	.	.	.	0	.	.	.	.	.	.
COc1ccc(C(=O)Nc2cc3c(oc2=O)CCCC3=O)cc1	1	-13	1	57*	68*	44*	-6	-2	2	1
Cc1ccc(NC(=O)CN2C(=O)N/C(=C/c3cc(C)n(-c4ccc(C(=O)O)cc4)c3C)C2=O)cc1	10	-3	1	63*	67*	54*	-23	3	29	5
SMILES	STEP block	SUMO1-SIM PPI	LMPTP block	Scp-1 inhibitor	DNMT1 block	Scp-1 conf	Scp-1 MG ctr	Scp-1 Tm shift	DNMT1 inh conf	DNMT1 interf	others
CC[n+]1c(/C=C/c2ccc(N(C)C)cc2)ccc2ccccc21	24	-30	36	13	-1	.	.	.	.	.
O=C(COc1ccc([N+](=O)[O-])cc1)NCC(c1cccs1)N1CCOCC1 (centres undefined)	-3	-16	-1	-9	-5	.	.	.	.	.
O=C(CCC1CC(=O)Nc2ccccc21)NCc1ccc(F)cc1 (centres undefined)	-2	1	-3	-8	-10	-8	-7	.	.	.
Cc1ccc(CNC(=O)CN(C)S(=O)(=O)c2ccc3c(c2)n(C)c(=O)c(=O)n3C)cc1	0	17	2	-3	1	-1	-10	.	.	.
Cc1ccc(C(=O)NN2CC(O)=C(c3nc(-c4cccc([N+](=O)[O-])c4)cs3)C2=N)cc1	20	1	13	75*	80*	43*	-7	6.1*	39*	-2	DNMT1 interf DR=>99
COc1ccc(C2(C)NC(=O)N(CC(=O)Nc3ccc4[nH]c(=O)[nH]c4c3)C2=O)cc1 (centres undefined)	0	4	0	1	-2	.	.	.	.	.
COCCNc1nc2c(c(=O)[nH]c(=O)n2C)n1CCCc1ccccc1	1	-2	1	-2	-2	.	.	.	.	.
Cc1ccc(NC(=O)CCc2nc3sc4c(c3c(=O)[nH]2)CCCC4)nc1	3	21	6	62*	50*	66*	-11	9.0*	4	3
COc1ccc(/C=C2/C(=O)N(Cc3ccccc3)N=C2C)cc1	0	10	0	-4	10	.	.	.	.	.
O=C1CCCN1CCCNS(=O)(=O)c1ccc(Br)cc1	-1	-2	-1	1	3	.	.	.	.	.
